Source: ChEMBL document CHEMBL1909523, “2,6-Bis-arylmethyloxy-5-hydroxychromones with antiviral activity against both hepatitis C virus (HCV) and SARS-associated coronavirus (SCV)” (Eur J Med Chem, 2011)
The source made the active and inactive calls. The calls are words filed in the database; no cut-off is given here.

Legend:
[1] = system: Hepatitis C virus; experiment: Antiviral activity against HCV genotype 1 infected in human Huh7 cells assessed as reduction of viral replication after 4 days by luciferase reporter gene assay; assay type: functional, organism-based, Hepacivirus hominis; conditions: genotype 1, Huh-7, 96 h
How it was run: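 Subgenomic genotype 1 replicon (luc-ubi-neo) Huh-5-2 cells, 5 × 10^3/well, in DMEM with 500 µg/mL G418 for 24 h at 37 °C, 5% CO2; medium refreshed with G418, compounds added from DMSO stock; 4 days at 37 °C; luciferase read-out. Value is the concentration inhibiting HCV RNA replication by 50%.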

[2] = system: Hepatitis C virus; experiment: Inhibition of HCV genotype 1b NS5B cdelta21 RNA polymerase using [alpha32p]GTP after 30 mins by microbeta scintillation counting; conditions: Hepatitis C virus subtype 1b
[3] = Inhibition of NTPase activity of SCV NTPase/helicase after 5 mins by FRET assay; set-up: species or system Severe acute respiratory syndrome-related coronavirus
[4] = system: HS27; experiment: Cytotoxicity against human HS27 cells after 24 hrs by MTT assay; assay type: cell-based; conditions: hs27, 24 h
How it was run: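 Normal human fibroblast HS27 cells, 5 × 10^3/well in DMEM, grown 1 day (37 °C, 5% CO2), then given compounds at 0.1, 0.5, 1, 5, 10 and 50 µM (from DMSO) for 24 h; MTT viability read-out; triplicates, repeated three times. Value is the concentration reducing proliferation by 50%.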

[5] = Inhibition of helicase activity of SCV NTPase/helicase assessed as inhibition of ds-DNA unwinding after 5 mins by FRET assay; set-up: species or system Severe acute respiratory syndrome-related coronavirus
How it was run: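 FRET unwinding: helicase solution (150 nM, 20 mM HEPES pH 7.4) preincubated 5 min at rt with compound. Started with 5× mix (5 mM MgCl2, 45 mM ATP, 25 mM DTT, 100 nM substrate): 25-bp TAMRA/fluorescein dsDNA with 20-dT 5′ overhang. Run 2 min at 37 °C, stopped with EDTA plus unlabelled trap oligomer; ex 485/em 535 nm. Value is 50% inhibition concentration.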

Compound | EC50 [1] [µM] | inhibition [2] | IC50 [3] [µM] | Activity [4] [µM] | IC50 [5] [µM]
O=c1cc(OCc2cc(Cl)cc(Cl)c2)oc2ccc(OCc3cccc(Cl)c3)c(O)c12 | 1 | inactive | > 50 | > 50 | > 50
O=c1cc(OCc2ccc(Cl)cc2)oc2ccc(OCc3cccc(Cl)c3)c(O)c12 | 24 | inactive | 28 | > 50 | 53
N#Cc1cccc(COc2cc(=O)c3c(O)c(OCc4cccc(Cl)c4)ccc3o2)c1 | 17 | inactive | 37 | > 50 | > 50
O=c1cc(OCc2cccc(I)c2)oc2ccc(OCc3cccc(Cl)c3)c(O)c12 | 4 | inactive | 4 | > 50 | 11
O=c1c(OCc2cccc([N+](=O)[O-])c2)c(-c2ccccc2)oc2cc(O)cc(O)c12 |  |  | > 50 | > 50 | > 50
O=C(O)/C(O)=C/C(=O)c1cccc(NCc2ccc(Cl)cc2)c1 | 0.8 |  | > 50 | > 50 | 
O=c1cc(OCc2ccc(I)cc2)oc2ccc(OCc3cccc(Cl)c3)c(O)c12 | 3 | inactive | 23 | > 50 | 31
O=c1cc(OCc2cccc(Cl)c2)oc2ccc(OCc3cccc(Cl)c3)c(O)c12 | 17 | inactive | 10 | > 50 | 40
N#Cc1cccc(COc2cc(O)c3c(=O)c(O)c(-c4ccccc4)oc3c2)c1 |  |  | > 50 | > 50 | > 50
O=c1cc(OCc2ccccc2)oc2ccc(OCc3cccc(Cl)c3)c(O)c12 | > 50 | inactive | > 50 | > 50 | > 50
